# High-throughput results from PubChem BioAssay.
# The list is not random: actives were taken first. Their share in the collection is about 1.8%.
# Cneo AK release: Cryptococcus neoformans cell lysis inducers, primary screen, AK release luminescence, single concentration; AID 651654, 2012; 360,000 compounds, 0.2% hits; C. neoformans lysis, adenylate kinase release luminescence, 4 h; normalised: neutral wells 0, clomiphene wells 100; lysis activity, % at 15 µM;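 active means mean lysis activity across replicates of at least 80%, whatever share of replicates individually reach that level; inactive means mean lysis activity below 80%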
#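 Assay system: C. neoformans cells. Amount: yeast cell density of 5 × 10^6 cells/mL. Technique: AK luminescence. Buffer or medium: YPD. Times: static 4 h at 37 °C with compound, 1 h detection. Dosing: single-point compound dose. Read-out: lysis from increased AK signal.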
# SKN-1 block: suppressors of acrylamide-induced Pgst-4::GFP reporter in worms, primary screen, SKN-1 inhibitor project, whole organism, uHTS, GFP/RFP fluorescence ratio, strain VP596. inhibition, % at 21.8 µM. 360,000 compounds, 0.49% hits. C. elegans VP596 Pgst-4::GFP/RFP ratio, 24 h;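 active means interference check ratio from 0.5 to 1.5 plus GFP to RFP signal ratio inhibition reaching or exceeding a fixed threshold, cut at about 30% in these data, passing the limit was not always enough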
# DAGLB inh: DAGLB lipase inhibitors, primary screen, biochemical, fluorescence, HTS; Diacylglycerol lipase-beta (Homo sapiens), Q8NCG7; HEK293T DAGLB membrane lysate, EnzChek fluorogenic substrate; inhibition, % at 5.17 µM; 340,000 compounds, 0.059% hits; in the data active means inhibition above about 34%;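 further: 0% = enzyme with vehicle and 100% = wells lacking enzyme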
# Target sequence (Q8NCG7 whole entry, looked up): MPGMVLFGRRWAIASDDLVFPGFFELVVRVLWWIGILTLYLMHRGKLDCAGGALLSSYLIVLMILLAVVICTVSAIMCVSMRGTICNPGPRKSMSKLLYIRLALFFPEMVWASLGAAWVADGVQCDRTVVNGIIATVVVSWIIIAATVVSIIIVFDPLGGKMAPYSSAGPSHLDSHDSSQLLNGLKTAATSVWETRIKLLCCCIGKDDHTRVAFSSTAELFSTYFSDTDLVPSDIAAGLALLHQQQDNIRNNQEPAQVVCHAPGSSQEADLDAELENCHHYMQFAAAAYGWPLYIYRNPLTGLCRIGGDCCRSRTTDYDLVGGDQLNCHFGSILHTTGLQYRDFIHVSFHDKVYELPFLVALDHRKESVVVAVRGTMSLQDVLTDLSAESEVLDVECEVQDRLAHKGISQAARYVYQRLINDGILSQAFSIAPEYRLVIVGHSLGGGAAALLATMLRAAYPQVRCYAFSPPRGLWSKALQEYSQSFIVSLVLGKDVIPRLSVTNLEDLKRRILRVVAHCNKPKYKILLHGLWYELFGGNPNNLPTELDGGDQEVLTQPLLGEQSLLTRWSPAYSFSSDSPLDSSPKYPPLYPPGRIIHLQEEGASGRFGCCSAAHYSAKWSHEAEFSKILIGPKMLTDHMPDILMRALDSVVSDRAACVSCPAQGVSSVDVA
# rRNA inh HTS: reduced GFP signal of wild-type E. coli, primary screen, bacterial rRNA inhibitor project, GFP/RFP fluorescence, OD600, single point. AID 720706, 2013. E. coli WT GFP vs humanized-ribosome RFP mutants, 24 h; hits give low values; DMSO median 0, no signal -100. 350,000 compounds, 1.6% hits. GFP signal change (wild-type ribosome), % (test concentration not listed);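 active means significant combined selectivity score with lowered wild-type GFP, culture density cut under 30%, mutant RFP and density less affected; inactive means any of these conditions unmet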
# MT1-MMP act inh: blockers of MT1-MMP proenzyme processing, primary screen, HT1080 RFP-PRO-GFP cells, GFP/RFP fluorescence | GFP/RFP ratio change, % at 20 µM | 360,000 compounds, 0.061% hits | Matrix metalloproteinase-14 (Homo sapiens), P50281 | AID 651647, 2012 | GFP/RFP ratio fluorescence, overnight; percent of plate control window, DMSO zero;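 active means GFP/RFP ratio change of at least 30% with cell ATP level not reduced by more than half and red fluorescence within 50% of control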
#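 Read-out: GFP/RFP fluorescence ratio; Test system: RFP-PRO-GFP reporter HT1080 cells; Compound dosing: single-point 20 µM compound, 1% DMSO; Times: overnight compound exposure at 37 °C.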
# hiPSC survival: enhancers of single-cell hiPSC survival, primary screen, ATPlite luminescence; 100% = ROCK inhibitor wells, 0% = DMSO; survival enhancement, % at 20 µM; 360,000 compounds, 0.044% hits; in the data active means survival enhancement above about 18%;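 further: cells exposed to compounds for 16 hours before the ATP read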
# AID977621: growth inhibition of wild-type GFP E. coli, dose response, H69 mutant RFP, cherry-pick; shares compounds with rRNA inh HTS; E. coli wild-type GFP strain growth, fluorescence, 24 h; AID 977621, 2014; activity change, negative = inhibition at 50 µM; 1,900 tested, under 10 active;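 active means Wild-type ribosome reporter drop at least double the humanized mutant ribosome reporter drop, growth loss under a set limit; inconclusive means no clear call, values can overlap the other calls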;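 further: wild-type GFP and H69 mutant RFP strains grown together 50/50 in each well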
# AID977628: E. coli growth inhibition, wild-type GFP versus h24 humanized RFP strain, dose response, h24 mutant RFP vs wild-type GFP, cherry-pick; shares compounds with rRNA inh HTS; E. coli WT GFP strain growth, fluorescence, 24 h; activity change, negative = inhibition at 50 µM; 1,900 tested, under 10 active;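 active means compound lowering the normal-ribosome reporter at least twice as much as the humanized-ribosome reporter, growth loss under a set limit; inconclusive means no clear call, values can overlap the other calls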;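 further: wild-type GFP and h24 humanized RFP strains co-cultured 1 to 1 per well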
# * marks the source's active call; other numbers are inactive results; ? = inconclusive; · = no result shown.
SMILES,Cneo AK release,SKN-1 block,DAGLB inh,rRNA inh HTS,MT1-MMP act inh,hiPSC survival,AID977621,AID977628
CC(C)NC(=O)N(C)C[C@H]1OCCCC[C@@H](C)Oc2ccc(NC(=O)c3ccccc3)cc2C(=O)N([C@H](C)CO)C[C@@H]1C,-0.6,·,·,-0.8,·,·,·,·
Oc1ccccc1N=Nc1ccccc1O,·,20.0,16.5,-9.0,8.5,-4.8,·,·
NC(=O)CSc1nnc(-c2cnccn2)n1-c1ccccc1,0.0,-7.4,-0.3,·,1.1,-0.9,·,·
CN1CCN(CC(=O)c2cc(C(C)(C)C)c(O)c(C(C)(C)C)c2)CC1,-2.9,10.9,1.8,-30.6*,1.1,-0.4,-2.77,-9.31
O=C1CSC(c2cccnc2)N1Cc1ccc(Cl)c(Cl)c1 (stereo not drawn),·,-0.7,1.2,-34.5*,0.8,-0.3,·,-4.76
CO[C@H]1CN(C)C(=O)c2ccc(NS(=O)(=O)c3ccccc3)cc2OC[C@@H](C)N(C)C[C@H]1C,-6.8,·,·,0.1,·,·,·,·
COc1ccc(CC(=O)Oc2ccc(C)cc2C)cc1,-1.3,9.3,-15.8,-23.1*,-1.2,0.7,-5.68,-5.95
COc1ccc(Nc2nc(N)c([N+](=O)[O-])c(N3CCCC3)n2)cc1,0.1,8.3,3.4,-20.8*,-6.7,-0.5,5.67,-5.46
O=C(O)CC(CC(=O)Nc1ccc(Oc2ccccc2)cc1)c1ccccc1 (stereo not drawn),·,11.0,3.7,-26.9*,3.7,0.2,-18.8,-22.5
C[C@H](CO)N1C[C@H](C)[C@@H](CN(C)C(=O)C2CC2)Oc2cc(C#C[C@@H](C)O)ccc2S1(=O)=O,0.2,·,·,3.4,·,·,·,·
CC(C)(C)c1cc(CN2CCN(CCO)CC2)cc(C(C)(C)C)c1O,4.2,-0.3,-0.7,·,-0.3,-1.5,·,·
Brc1cc2c(cc1Br)OCCOCCOCCO2,0.6,13.4,-1.9,-24.0*,-4.0,0.1,?,·
CC(C)(C)CC(=O)NCCc1csc(-c2ccccc2)n1,·,-5.5,1.0,-15.9*,-0.1,0.3,-3.78,?
C[C@@H]1CCCCO[C@@H](CN(C)Cc2ccc(Cl)c(Cl)c2)[C@H](C)CN([C@@H](C)CO)C(=O)c2cc(NS(=O)(=O)c3cn(C)cn3)ccc2O1,1.4,·,·,1.9,·,·,·,·
O=[N+]([O-])c1ccc(/C=C/c2ccc3cccc([N+](=O)[O-])c3n2)cc1,·,4.8,-3.4,-17.9*,-1.5,0.7,-5.08,1.19
C[C@@H]1NS(=O)(=O)c2c(F)cccc2O[C@@H]1c1ccccc1,·,·,·,-21.8*,·,·,·,?
Cc1noc2ncnc(SCc3ccc(C(F)(F)F)cc3)c12,19.6,4.4,-9.9,-21.5*,5.7,-0.6,-2.18,?
O=C(Cc1ccncc1)NCC[C@H]1CC[C@@H](NC(=O)C2CCCCC2)[C@@H](CO)O1,-1.7,·,·,-2.7,·,·,·,·
COc1ccc(CNC(=O)c2nc(S(=O)(=O)Cc3ccccc3)ncc2Cl)cc1,-2.1,0.2,0.8,-16.2*,-1.6,-0.6,-2.74,-4.79
OC(COc1ccc(Cl)cc1)CN1CCN(c2ccccn2)CC1 (stereo not drawn),·,-9.1,0.4,-21.8*,2.1,-0.3,·,-6.82
O=C1/C(=C/N(C(=O)c2ccco2)c2ccc(Cl)cc2)Sc2ccccc21,·,27.3,-7.2,·,-14.8,-1.3,·,·
